In ChEMBL document CHEMBL1124461, “Aromatic dienoyl tetramic acids. Novel antibacterial agents with activity against anaerobes and staphylococci” (J Med Chem, 1989):
≈ marks a conversion by molar mass, not a printed value.

Tests used:
[1] = tested on: Staphylococcus aureus; experiment: Compound is evaluated for cross resistance with DNA gyrase subunit A or B against Staphylococcus aureus 730A; format: functional
In short: (§1)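 Aerobic MIC by 2-fold dilution on brain–heart infusion agar; values in µg/mL.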

[2] = tested on: Staphylococcus aureus; experiment: Compound is evaluated for cross resistance with DNA gyrase subunit A or B against Staphylococcus aureus 45; format: functional; in short: as §1
[3] = tested on: Staphylococcus aureus; experiment: Compound is evaluated for cross resistance with DNA gyrase subunit A or B against Staphylococcus aureus 45CR-1 (coumermycin resistant); format: functional; in short: as §1
[4] = tested on: Staphylococcus aureus; experiment: Compound is evaluated for cross resistance with DNA gyrase subunit A or B against Staphylococcus aureus 337-113 (norfloxacin-resistant); format: functional; in short: as §1
[5] = tested on: Bacteroides thetaiotaomicron; experiment: Minimum inhibitory concentration against Bacteroides thetaiotaomicron ATCC 29741; format: functional
In short: (§2)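 Anaerobic MICs by 2-fold dilution in Wilkens-Chalgren broth, reported in micrograms/milliliter.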

[6] = tested on: Clostridioides difficile; experiment: Minimum inhibitory concentration against Clostridium difficile ATCC 9689; format: functional; in short: as §2
[7] = tested on: Clostridium perfringens; experiment: Minimum inhibitory concentration against Clostridium perfringens ATCC 13124; format: functional
In short: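 Anaerobic MIC by 2-fold dilution in Wilkens-Chalgren broth; values in µg/mL.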

[8] = tested on: Bacteroides fragilis; experiment: Minimum inhibitory concentration against Bacteroides fragilis ATCC 25285; format: functional; in short: as §2
[9] = tested on: Micrococcus luteus; experiment: Minimum inhibitory concentration (MIC) against the cell line Micrococcus luteus ATCC 4698; format: functional
In short: (§3)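 Aerobic MICs by 2-fold dilution on brain–heart infusion agar, reported in micrograms/milliliter.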

[10] = tested on: Streptococcus pyogenes; experiment: Minimum inhibitory concentration (MIC) against the cell line Streptococcus pyogenes EES61; format: functional; in short: as §3
[11] = tested on: Escherichia coli; experiment: Minimum inhibitory concentration (MIC) against the cell line Escherichia coli H560; format: functional; in short: as §3
[12] = tested on: Staphylococcus aureus; experiment: Minimum inhibitory concentration (MIC) against the cell line Staphylococcus aureus 45; format: functional; in short: as §3
[13] = tested on: Staphylococcus aureus; experiment: Minimum inhibitory concentration (MIC) against the cell line Staphylococcus aureus CMX 686B; format: functional; in short: as §3
[14] = tested on: Escherichia coli; experiment: Minimum inhibitory concentration (MIC) against the cell line Escherichia coli juhl; format: functional; in short: as §3
[15] = tested on: Streptococcus equinus; experiment: Minimum inhibitory concentration (MIC) against the cell line Streptococcus bovis A5169; format: functional; in short: as §3
[16] = tested on: Staphylococcus epidermidis; experiment: Minimum inhibitory concentration (MIC) against the strain Staphylococcus epidermidis 3519
[17] = tested on: Staphylococcus aureus; experiment: Minimum inhibitory concentration (MIC) against the cell line Staphylococcus aureus ATCC 6538P; format: functional; in short: as §3
[18] = tested on: Pseudomonas aeruginosa; experiment: Minimum inhibitory concentration (MIC) against the cell line Pseudomonas aeruginosa A5007; format: functional; in short: as §3
[19] = tested on: Staphylococcus aureus; experiment: Minimum inhibitory concentration (MIC) against the cell line Staphylococcus aureus A5177; format: functional; in short: as §3
[20] = molecular target: DNA-directed RNA polymerase subunit beta (Escherichia coli K-12) (UniProt P0A8V2); experiment: Percent inhibition at a concentration of 100 ug/mL of RNA polymerase isolated from Escherichia coli K12 (Sigma)
Chain of DNA-directed RNA polymerase subunit beta (Escherichia coli K-12) (P0A8V2 whole entry, looked up): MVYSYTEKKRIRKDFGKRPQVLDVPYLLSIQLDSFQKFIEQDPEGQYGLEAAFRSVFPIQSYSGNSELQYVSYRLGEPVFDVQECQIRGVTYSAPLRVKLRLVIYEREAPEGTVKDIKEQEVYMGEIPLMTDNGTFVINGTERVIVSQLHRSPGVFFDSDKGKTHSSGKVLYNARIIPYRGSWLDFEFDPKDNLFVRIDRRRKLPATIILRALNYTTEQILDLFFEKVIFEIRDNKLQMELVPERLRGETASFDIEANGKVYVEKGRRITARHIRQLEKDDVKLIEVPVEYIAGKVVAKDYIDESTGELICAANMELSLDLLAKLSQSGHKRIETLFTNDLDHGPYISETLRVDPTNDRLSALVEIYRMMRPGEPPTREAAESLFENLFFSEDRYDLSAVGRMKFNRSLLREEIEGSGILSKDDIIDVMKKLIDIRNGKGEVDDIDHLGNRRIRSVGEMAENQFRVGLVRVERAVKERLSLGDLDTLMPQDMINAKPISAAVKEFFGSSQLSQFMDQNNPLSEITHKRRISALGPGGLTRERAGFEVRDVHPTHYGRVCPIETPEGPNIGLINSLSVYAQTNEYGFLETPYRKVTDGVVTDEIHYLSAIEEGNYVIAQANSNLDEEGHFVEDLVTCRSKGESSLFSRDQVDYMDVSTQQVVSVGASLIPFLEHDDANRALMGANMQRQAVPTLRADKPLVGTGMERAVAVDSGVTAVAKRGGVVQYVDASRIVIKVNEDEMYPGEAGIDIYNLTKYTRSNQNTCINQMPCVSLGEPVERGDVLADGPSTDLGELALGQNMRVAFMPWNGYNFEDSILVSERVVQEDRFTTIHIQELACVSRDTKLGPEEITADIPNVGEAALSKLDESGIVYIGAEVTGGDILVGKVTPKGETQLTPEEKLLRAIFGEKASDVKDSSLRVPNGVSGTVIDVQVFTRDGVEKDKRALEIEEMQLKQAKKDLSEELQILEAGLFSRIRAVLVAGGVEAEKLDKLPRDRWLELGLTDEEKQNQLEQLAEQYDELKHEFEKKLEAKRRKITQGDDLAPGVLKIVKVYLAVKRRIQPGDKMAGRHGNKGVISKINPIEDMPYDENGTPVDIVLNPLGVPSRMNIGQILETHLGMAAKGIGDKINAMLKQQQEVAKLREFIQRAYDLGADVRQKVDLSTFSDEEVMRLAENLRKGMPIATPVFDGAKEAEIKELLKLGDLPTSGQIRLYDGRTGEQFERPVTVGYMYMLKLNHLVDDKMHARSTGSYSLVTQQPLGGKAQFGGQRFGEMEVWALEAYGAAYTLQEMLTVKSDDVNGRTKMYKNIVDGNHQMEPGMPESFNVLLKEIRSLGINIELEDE

CN1CCN(c2cc3c(cc2F)c(=O)c(C(=O)O)cn3-c2ccc(F)cc2)CC1 [DIFLOXACIN]
MIC [1]: 0.25 µg/mL (≈ 0.626 µM)
MIC [2]: 0.25 µg/mL (≈ 0.626 µM)
MIC [3]: 0.25 µg/mL (≈ 0.626 µM)
MIC [4]: 4 µg/mL (≈ 10 µM)

CC(/C=C/C(O)=C1\C(=O)C2CCCN2C1=O)=C\c1ccc2ccccc2c1 (configuration not stated)
MIC [5]: 62 µg/mL (≈ 172 µM)
MIC [6]: 16 µg/mL (≈ 44.5 µM)
MIC [7]: 31 µg/mL (≈ 86.2 µM)
MIC [8]: 31 µg/mL (≈ 86.2 µM)

CC(/C=C/C(O)=C1\C(=O)CNC1=O)=C\c1ccc2ccccc2c1
MIC [9]: 6.2 µg/mL (≈ 19.4 µM)
MIC [10]: 12.5 µg/mL (≈ 39.1 µM)
MIC [11]: > 100 µg/mL
MIC [12]: 0.78 µg/mL (≈ 2.44 µM)
MIC [13]: 0.78 µg/mL (≈ 2.44 µM)
MIC [14]: > 100 µg/mL
MIC [5]: ≤ 0.5 µg/mL
MIC [15]: 12.5 µg/mL (≈ 39.1 µM)
MIC [16]: 3.1 µg/mL (≈ 9.71 µM)
MIC [17]: 0.78 µg/mL (≈ 2.44 µM)
MIC [6]: ≤ 0.5 µg/mL
MIC [7]: ≤ 0.5 µg/mL
MIC [18]: 100 µg/mL (≈ 313 µM)
MIC [19]: 1.56 µg/mL (≈ 4.88 µM)
inhibition [20]: 13.1%
MIC [8]: ≤ 0.5 µg/mL

CC(/C=C/C(=O)C1=C(O)CN(C)C1=O)=C\C1CCc2ccccc2C1 (configuration not stated)
MIC [5]: 62 µg/mL (≈ 184 µM)
MIC [6]: 125 µg/mL (≈ 370 µM)
MIC [7]: 125 µg/mL (≈ 370 µM)
MIC [8]: 125 µg/mL (≈ 370 µM)

CC(/C=C/C(=O)C1=C(O)CN(C)C1=O)=C\c1ccnc2ccccc12
MIC [5]: 31 µg/mL (≈ 92.7 µM)
MIC [6]: 8 µg/mL (≈ 23.9 µM)
MIC [7]: 8 µg/mL (≈ 23.9 µM)
MIC [8]: 16 µg/mL (≈ 47.9 µM)

CC(/C=C/C(O)=C1\C(=O)CNC1=O)=C\c1ccccc1
MIC [5]: 4 µg/mL (≈ 14.9 µM)
MIC [6]: 4 µg/mL (≈ 14.9 µM)
MIC [7]: 8 µg/mL (≈ 29.7 µM)
inhibition [20]: 4.5%
MIC [8]: 4 µg/mL (≈ 14.9 µM)

CCCCCCCCCCC/C=C(C)/C=C/C(O)=C1\C(=O)CN(C)C1=O
MIC [5]: 125 µg/mL (≈ 346 µM)
MIC [6]: 4 µg/mL (≈ 11.1 µM)
MIC [7]: 31 µg/mL (≈ 85.7 µM)
MIC [8]: 125 µg/mL (≈ 346 µM)

COCCOCc1ccc2ccccc2c1/C=C(C)/C=C/C(O)=C1\C(=O)CN(C)C1=O
MIC [5]: 250 µg/mL (≈ 593 µM)
MIC [6]: 8 µg/mL (≈ 19 µM)
MIC [7]: 125 µg/mL (≈ 297 µM)
MIC [8]: 125 µg/mL (≈ 297 µM)

CC(/C=C/C(O)=C1\C(=O)CN(C)C1=O)=C\C(C)C1CCCCC1 (configuration not stated)
MIC [5]: 62 µg/mL (≈ 195 µM)
MIC [6]: 2 µg/mL (≈ 6.3 µM)
MIC [7]: 2 µg/mL (≈ 6.3 µM)
MIC [8]: 8 µg/mL (≈ 25.2 µM)

O=C(/C=C/C(Br)=C/c1ccccc1)C1=C(O)CNC1=O
MIC [5]: 8 µg/mL (≈ 23.9 µM)
MIC [6]: 8 µg/mL (≈ 23.9 µM)
MIC [7]: 31 µg/mL (≈ 92.8 µM)
inhibition [20]: 7.3%
MIC [8]: 8 µg/mL (≈ 23.9 µM)

CC(/C=C/C(=O)C1=C(O)CN(C)C1=O)=C\c1ccccn1
MIC [5]: 125 µg/mL (≈ 440 µM)
MIC [6]: 8 µg/mL (≈ 28.1 µM)
MIC [7]: 31 µg/mL (≈ 109 µM)
MIC [8]: 62 µg/mL (≈ 218 µM)

CN1CC(=O)\C(=C(O)/C=C/C=C/c2ccc(N(C)C)cc2)C1=O
MIC [5]: 62 µg/mL (≈ 198 µM)
MIC [6]: 31 µg/mL (≈ 99.2 µM)
MIC [7]: 31 µg/mL (≈ 99.2 µM)
MIC [8]: 125 µg/mL (≈ 400 µM)

CC(/C=C/C(=O)C1=C(O)CN(C)C1=O)=C\c1ccc(F)c2ccccc12
MIC [5]: 2 µg/mL (≈ 5.69 µM)
MIC [6]: 31 µg/mL (≈ 88.2 µM)
MIC [7]: 62 µg/mL (≈ 176 µM)
MIC [8]: 2 µg/mL (≈ 5.69 µM)

CCC[C@@H]1C[C@@H](C(=O)N[C@@H]([C@H]2O[C@H](SC)[C@H](O)[C@@H](O)[C@H]2O)[C@H](C)Cl)N(C)C1 [CLINDAMYCIN]
MIC [5]: 8 µg/mL (≈ 18.8 µM)
MIC [6]: 1 µg/mL (≈ 2.35 µM)
MIC [7]: < 0.5 µg/mL
MIC [8]: 2 µg/mL (≈ 4.71 µM)

CC(/C=C/C(=O)C1=C(O)CN(C)C1=O)=C\C1CCCCO1 (configuration not stated)
MIC [5]: 125 µg/mL (≈ 429 µM)
MIC [6]: 125 µg/mL (≈ 429 µM)
MIC [7]: 125 µg/mL (≈ 429 µM)
MIC [8]: 125 µg/mL (≈ 429 µM)

CO[C@H]1/C=C/O[C@@]2(C)Oc3c(C)c(O)c4c(O)c(c(/C=N/N5CCN(C)CC5)c(O)c4c3C2=O)NC(=O)/C(C)=C\C=C\[C@H](C)[C@H](O)[C@@H](C)[C@@H](O)[C@@H](C)[C@H](OC(C)=O)[C@@H]1C
inhibition [20]: 57%

CC(/C=C/C(=O)C1=C(O)CN(C)C1=O)=C\c1ccc(-c2ccccc2)cc1
MIC [5]: 125 µg/mL (≈ 348 µM)
MIC [6]: ≤ 0.5 µg/mL
MIC [7]: 31 µg/mL (≈ 86.2 µM)
MIC [8]: 8 µg/mL (≈ 22.3 µM)

CC(/C=C/C(=O)C1=C(O)CN(C)C1=O)=C\c1c(O)ccc2ccccc12
MIC [5]: 31 µg/mL (≈ 88.7 µM)
MIC [6]: 16 µg/mL (≈ 45.8 µM)
MIC [7]: 16 µg/mL (≈ 45.8 µM)
MIC [8]: 31 µg/mL (≈ 88.7 µM)

O=C(/C=C/C=C/c1ccccc1)C1=C(O)CNC1=O
MIC [5]: 50 µg/mL (≈ 196 µM)
MIC [6]: 25 µg/mL (≈ 97.9 µM)
MIC [7]: 25 µg/mL (≈ 97.9 µM)
MIC [8]: 50 µg/mL (≈ 196 µM)
